Experiments:
Assay type in all cases: functional
Conditions in all cases: read-out: DIZ
[1] = test system: Syncephalastrum racemosum; test: Antimicrobial activity against Syncephalastrum racemosum RCMB 016001 at 1 mg/ml by agar diffusion technique
Outline: (§1)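 Agar well diffusion. Test compounds and reference standard drugs were diluted to 5.0, 2.5 and 1.0 mg/mL and applied to 0.6 cm wells. Inhibition zone beyond the control was scored as 0 (no inhibition), + (0.1–0.5 cm), ++ (0.6–1.0 cm) or +++ (1.0–1.5 cm).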

Pseudomonas aeruginosa [2] = test: Antimicrobial activity against Pseudomonas aeruginosa RCMB 102002 at 5 mg/ml by agar diffusion technique; outline: as §1
Escherichia coli [3] = test: Antimicrobial activity against Escherichia coli RCMB 103001 at 2.5 mg/ml by agar diffusion technique; outline: as §1
Bacillus subtilis [4] = test: Antimicrobial activity against Bacillus subtilis RCMB 101001 at 5 mg/ml by agar diffusion technique; outline: as §1
Penicillium italicum [5] = test: Antimicrobial activity against Penicillium italicum RCMB 001018 at 2.5 mg/ml by agar diffusion technique; outline: as §1
Bacillus subtilis [6] = test: Antimicrobial activity against Bacillus subtilis RCMB 101001 at 2.5 mg/ml by agar diffusion technique; outline: as §1
Staphylococcus aureus [7] = test: Antimicrobial activity against Staphylococcus aureus RCMB 106001 at 2.5 mg/ml by agar diffusion technique; outline: as §1
Escherichia coli [8] = test: Antimicrobial activity against Escherichia coli RCMB 103001 at 1 mg/ml by agar diffusion technique; outline: as §1
Penicillium italicum [9] = test: Antimicrobial activity against Penicillium italicum RCMB 001018 at 5 mg/ml by agar diffusion technique; outline: as §1
Candida albicans [10] = test: Antimicrobial activity against Candida albicans RCMB 005003 at 5 mg/ml by agar diffusion technique; outline: as §1
Bacillus subtilis [11] = test: Antimicrobial activity against Bacillus subtilis RCMB 101001 at 1 mg/ml by agar diffusion technique; outline: as §1
[12] = test system: Syncephalastrum racemosum; test: Antimicrobial activity against Syncephalastrum racemosum RCMB 016001 at 2.5 mg/ml by agar diffusion technique; outline: as §1
Candida albicans [13] = test: Antimicrobial activity against Candida albicans RCMB 005003 at 2.5 mg/ml by agar diffusion technique; outline: as §1
Staphylococcus aureus [14] = test: Antimicrobial activity against Staphylococcus aureus RCMB 106001 at 1 mg/ml by agar diffusion technique; outline: as §1
Penicillium italicum [15] = test: Antimicrobial activity against Penicillium italicum RCMB 001018 at 1 mg/ml by agar diffusion technique; outline: as §1
[16] = test system: Syncephalastrum racemosum; test: Antimicrobial activity against Syncephalastrum racemosum RCMB 016001 at 5 mg/ml by agar diffusion technique; outline: as §1
Aspergillus fumigatus [17] = test: Antimicrobial activity against Aspergillus fumigatus RCMB 002008 at 2.5 mg/ml by agar diffusion technique; outline: as §1
Staphylococcus aureus [18] = test: Antimicrobial activity against Staphylococcus aureus RCMB 106001 at 5 mg/ml by agar diffusion technique; outline: as §1
Pseudomonas aeruginosa [19] = test: Antimicrobial activity against Pseudomonas aeruginosa RCMB 102002 at 2.5 mg/ml by agar diffusion technique; outline: as §1
Escherichia coli [20] = test: Antimicrobial activity against Escherichia coli RCMB 103001 at 5 mg/ml by agar diffusion technique; outline: as §1
Aspergillus fumigatus [21] = test: Antimicrobial activity against Aspergillus fumigatus RCMB 002008 at 5 mg/ml by agar diffusion technique; outline: as §1
Pseudomonas aeruginosa [22] = test: Antimicrobial activity against Pseudomonas aeruginosa RCMB 102002 at 1 mg/ml by agar diffusion technique; outline: as §1
Aspergillus fumigatus [23] = test: Antimicrobial activity against Aspergillus fumigatus RCMB 002008 at 1 mg/ml by agar diffusion technique; outline: as §1
Candida albicans [24] = test: Antimicrobial activity against Candida albicans RCMB 005003 at 1 mg/ml by agar diffusion technique; outline: as §1

SMILES | zone of inhibition at 1000 µg/mL [1] [mm] | zone of inhibition at 5000 µg/mL (Pseudomonas aeruginosa [2]) [mm] | zone of inhibition at 2500 µg/mL (Escherichia coli [3]) [mm] | zone of inhibition at 5000 µg/mL (Bacillus subtilis [4]) [mm] | zone of inhibition at 2500 µg/mL (Penicillium italicum [5]) [mm] | zone of inhibition at 2500 µg/mL (Bacillus subtilis [6]) [mm] | zone of inhibition at 2500 µg/mL (Staphylococcus aureus [7]) [mm] | zone of inhibition at 1000 µg/mL (Escherichia coli [8]) [mm] | zone of inhibition at 5000 µg/mL (Penicillium italicum [9]) [mm] | zone of inhibition at 5000 µg/mL (Candida albicans [10]) [mm] | zone of inhibition at 1000 µg/mL (Bacillus subtilis [11]) [mm] | zone of inhibition at 2500 µg/mL [12] [mm] | zone of inhibition at 2500 µg/mL (Candida albicans [13]) [mm] | zone of inhibition at 1000 µg/mL (Staphylococcus aureus [14]) [mm] | zone of inhibition at 1000 µg/mL (Penicillium italicum [15]) [mm] | zone of inhibition at 5000 µg/mL [16] [mm] | zone of inhibition at 2500 µg/mL (Aspergillus fumigatus [17]) [mm] | zone of inhibition at 5000 µg/mL (Staphylococcus aureus [18]) [mm] | zone of inhibition at 2500 µg/mL (Pseudomonas aeruginosa [19]) [mm] | zone of inhibition at 5000 µg/mL (Escherichia coli [20]) [mm] | further results
S=c1[nH]nc(-c2cccnc2)n1/N=C\c1ccccc1OCCOCCOc1ccccc1/C=N\n1c(-c2cccnc2)n[nH]c1=S | 0 | 0 | 0 | 1 | 1 | 1 | 0 | 0 | 1 | 0 | 1 | 0 | 0 | 0 | 1 | 1 | 1 | 0 | 0 | 0 | zone of inhibition at 5000 µg/mL (Aspergillus fumigatus [21]): 1 mm; zone of inhibition at 1000 µg/mL (Pseudomonas aeruginosa [22]): 0 mm; zone of inhibition at 1000 µg/mL (Aspergillus fumigatus [23]): 0 mm; zone of inhibition at 1000 µg/mL (Candida albicans [24]): 0 mm
Nn1c(SCCCSc2nnc(-c3cccnc3)n2N)nnc1-c1cccnc1 | 0 | 0 | 0 | 0 | 0 | 0 | 0 | 0 | 0 | 1 | 0 | 0 | 0 | 0 | 0 | 1 | 1 | 0 | 0 | 0 | zone of inhibition at 5000 µg/mL (Aspergillus fumigatus [21]): 1 mm; zone of inhibition at 1000 µg/mL (Pseudomonas aeruginosa [22]): 0 mm; zone of inhibition at 1000 µg/mL (Aspergillus fumigatus [23]): 0 mm; zone of inhibition at 1000 µg/mL (Candida albicans [24]): 0 mm
CN(C/C=C/C#CC(C)(C)C)Cc1cccc2ccccc12 [TERBINAFINE] | 10 | 10 | 6 | 10 | 10 | 10 | 6 | 6 | 10 | 6 | 6 | 10 | 6 | 6 | 6 | 10 | 10 | 6 | 10 | 6 | zone of inhibition at 5000 µg/mL (Aspergillus fumigatus [21]): 10 mm; zone of inhibition at 1000 µg/mL (Pseudomonas aeruginosa [22]): 6 mm; zone of inhibition at 1000 µg/mL (Aspergillus fumigatus [23]): 6 mm; zone of inhibition at 1000 µg/mL (Candida albicans [24]): 6 mm

— ChEMBL document CHEMBL1629465, “Efficient synthesis of novel 1,2,4-triazole fused acyclic and 21-28 membered macrocyclic and/or lariat macrocyclic oxaazathia crown compounds with potential antimicrobial activity” (2010)
